Experimental data published in ChEMBL document CHEMBL1123719, “Leukotriene receptor antagonists. 1. Synthesis and structure-activity relationships of alkoxyacetophenone derivatives” (J Med Chem, 1987).

Species: Cavia porcellus
Experiment: Negative logarithm of compound concentration that reduced an LTD4-induced contraction of guinea pig ileum by 50%
Type: functional
Summary of the method: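 Ileum from male Hartley guinea pigs (200-400 g), with isometric tension recorded. Two, three or four antagonist concentrations were tested on a single ileum against a submaximal LTD4 contraction. The concentration giving 50% inhibition was extrapolated by linear regression and expressed as -log IC50.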

SMILES	IC50
CCCc1c(OCCCCCCN2CCN(C)CC2)ccc(C(C)=O)c1O	5.01 µM
CCCc1c(OCCCCCCN2CCOCC2)ccc(C(C)=O)c1O	3.16 µM
CCCc1c(OCCCCCCO)ccc(C(C)=O)c1O	3.98 µM
CCCc1c(OCCCCCCCCCCc2nn[nH]n2)ccc(C(C)=O)c1O	3.16 µM
CCCc1c(OCCCCCCCCc2nn[nH]n2)ccc(C(C)=O)c1O	0.316 µM
CCCc1c(OCCCCCCCCCC(=O)O)ccc(C(C)=O)c1O	0.794 µM
CCCc1c(OCCCCCCN(C)C)ccc(C(C)=O)c1O	6.31 µM
CCCc1c(OCCCCCCCC(=O)O)ccc(C(C)=O)c1O	0.794 µM
CCCc1c(OCCCCCCCCCc2nn[nH]n2)ccc(C(C)=O)c1O	0.251 µM

The compounds below were run on Cavia porcellus (assay: Bronchospastic activity to prevent increase in total pulmonary impedance (TPI) in guinea pig when administered intravenously).
Type: functional
Summary of the method: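 Anesthetized male Hartley guinea pigs (200-400 g), body temperature kept normal on an isothermal pad. Total pulmonary impedance was recorded with pressure transducers. LTD4 was given iv as randomized doses to build dose-response curves. The antagonist was given intravenously.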

SMILES	Increase
CCCc1c(OCCCCc2nnn[nH]2)ccc(C(C)=O)c1O [TOMELUKAST]	2.2%
CCCc1c(OCCCCCCc2nn[nH]n2)ccc(C(C)=O)c1O	27.1%
CCCc1c(OCCCCCc2nn[nH]n2)ccc(C(C)=O)c1O	25.6%

Species: Cavia porcellus
Experiment: Percent inhibition LTD4-induced contraction of guinea pig ileum at 1 uM of concentration
Type: functional
Summary of the method: (§1)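 Percent reduction of LTD4-induced contraction of isolated ileum from male Hartley guinea pigs (200-400 g). The antagonist was tested at the single concentration stated, and contraction was measured isometrically as grams of force.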

SMILES	Inhibition
CCCc1c(OCCCc2nnn[nH]2)ccc(C(C)=O)c1O	15%

Species: Cavia porcellus
Experiment: Percent inhibition LTD4-induced contraction of guinea pig ileum at 30 uM of concentration
Type: functional
Summary of the method: as §1

SMILES	Inhibition
CCCc1c(OCc2nn[nH]n2)ccc(C(C)=O)c1O	28%
CCCc1c(OCCC(=O)O)ccc(C(C)=O)c1O	23%
CCCc1c(OCC(=O)O)ccc(C(C)=O)c1O	8%
CCCc1c(OCCCC(=O)O)ccc(C(C)=O)c1O	43%

Species: Cavia porcellus
Experiment: Percent inhibition LTD4-induced contraction of guinea pig ileum at 10 uM of concentration
Type: functional
Summary of the method: as §1

SMILES	Inhibition
CCCc1c(OCCCCCC(=O)O)ccc(O)c1C(C)=O	0%

Species: Cavia porcellus
Experiment: Percent inhibition LTD4-induced contraction of guinea pig ileum at 3 uM of concentration
Type: functional
Summary of the method: as §1

SMILES	Inhibition
CCCc1cc(C(C)=O)ccc1OCCCCCC(=O)O	0%
CCCc1c(OCCCCCC(=O)O)ccc(C(=O)OC)c1O	21%
C=CCc1c(OCCCCCC(=O)O)ccc(C(C)=O)c1O	29%
CCCc1c(OCCCCCCCCCCC(=O)O)ccc(C(C)=O)c1O	79%
CCCc1c(OCCCCCCCCCCCCc2nn[nH]n2)ccc(C(C)=O)c1O	47%
CC(=O)c1ccc(OCCCCCC(=O)O)cc1O	11%
CCCc1c(OCCCCCC#N)ccc(C(C)=O)c1O	0%

What follows are compounds tested on cysteinyl leukotriene receptor (Cavia porcellus) (assay: Inhibition of LTD4-induced contraction of guinea pig ileum.).

SMILES	pKB
CCCc1c(OCCCCCC(=O)O)ccc(C(C)=O)c1O	6
CCCc1c(OCCCCC(=O)O)ccc(C(C)=O)c1O	5.8
CCCc1c(OCCCCCCC(=O)O)ccc(C(C)=O)c1O	5.7
CCCc1c(OCCCCCCCCC(=O)O)ccc(C(C)=O)c1O	5.8
CCCc1c(OCCCCCCCc2nn[nH]n2)ccc(C(C)=O)c1O	7
CCCc1c(OCCCCCCc2nn[nH]n2)ccc(C(C)=O)c1O	7.1
CCCc1c(OCCCCCc2nn[nH]n2)ccc(C(C)=O)c1O	6.6
CCCc1c(OCCCCCC(=O)O)ccc(C(=O)CC)c1O	6.1
